ChEMBL document CHEMBL1143012, “Synthesis and pharmacological in vitro and in vivo evaluations of novel triazole derivatives as ligands of the ghrelin receptor. 1” (J Med Chem, 2007)
Square brackets hold non-standard residues; d marks the D form. Peptide text beside a SMILES is read from it. dTrp(2-Me) = Cc1[nH]c2ccccc2c1C[C@@H](N)C(=O)O

Columns and labels:
[1] = target: T1, Growth hormone secretagogue receptor type 1 (Homo sapiens, UniProt Q92847); assay: Displacement of [125I-His9]ghrelin from human GHS1a receptor expressed in LLC PK1 cells; assay type: cell-based
T1 sequence (Q92847 whole entry): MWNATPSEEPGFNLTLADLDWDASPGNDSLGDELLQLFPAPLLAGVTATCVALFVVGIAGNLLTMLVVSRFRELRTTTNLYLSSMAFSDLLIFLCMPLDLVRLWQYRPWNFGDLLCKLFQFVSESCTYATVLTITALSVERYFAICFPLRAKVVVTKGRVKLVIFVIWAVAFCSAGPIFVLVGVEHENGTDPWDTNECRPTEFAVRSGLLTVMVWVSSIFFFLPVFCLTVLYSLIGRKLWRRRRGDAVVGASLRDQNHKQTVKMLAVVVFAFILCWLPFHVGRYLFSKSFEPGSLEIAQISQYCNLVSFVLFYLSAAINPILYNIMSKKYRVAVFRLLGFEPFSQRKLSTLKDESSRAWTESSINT
Summary of the method: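 Membranes from LLC PK-1 cells transiently electroporated with hGHS-R1a (harvested about 48 h), 10 µg protein, incubated 60 min at 25 °C with 60 pM 125I-His9-ghrelin in Tris pH 7.3/MgCl2/EDTA/bacitracin buffer. Filtered, washed, gamma counted; nonspecific binding with 10 µM ghrelin. Triplicates, at least three experiments.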

Rattus norvegicus [2] = assay: Stimulation of cumulative food intake per 100 g body weight in Sprague-Dawley rat at 160 ug/kg, sc at 6 hrs; assay type: functional
Summary of the method: (§1)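 Male Sprague-Dawley rats (125-150 g), singly housed and trained, given compound sc alone (cumulative food intake as g/100 g body weight, weighed hourly to 6 h); percentage variation calculated as (compound minus hexarelin 80 µg/kg intake)/hexarelin intake at 6 h. Mean ± SEM, ANOVA with Dunnett's test.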

[3] = target: T1, Growth hormone secretagogue receptor type 1; assay: Agonist activity at human GHS1a receptor expressed in CHO cells assessed as induction of intracellular calcium mobilization; assay type: functional, cell-based; conditions: for Activity: filed as partial agonist
Summary of the method: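 CHO cells transiently expressing hGHS-R1a via electroporation, Fluo-4AM loaded (1 µM, 1 h, 37 °C), calcium fluorescence read 60 s at ex 485/em 525 nm. EC50 from agonist dose-response curves, response as percentage of maximal signal from 10 µM ghrelin; triplicates, means of at least three experiments.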

Rattus norvegicus [4] = assay: Stimulation of cumulative food intake in Sprague-Dawley rat at 160 ug/kg, sc at 6 hrs relative to 80 ug/kg hexarelin; assay type: functional; summary of the method: as §1
[5] = target: T1, Growth hormone secretagogue receptor type 1; assay: Activity at human GHS1a receptor expressed in CHO cells assessed as intracellular calcium mobilization relative to 0.1 uM ghrelin; assay type: functional, cell-based
Rattus norvegicus [6] = assay: Effect on growth hormone secretion in Sprague-Dawley rat at 160 ug/kg, sc; assay type: functional
Summary of the method: (§2)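 Male 10-day-old Sprague-Dawley pups (~25 g), groups of eight, separated from dams 1 h before. Compounds in DMSO diluted with saline, sc; hexarelin 80 µg/kg, test compound 160 µg/kg; with combined treatment compound given 10 min before hexarelin. Killed 15 min later; plasma GH by rat GH enzyme immunoassay, ng/mL.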

Rattus norvegicus [7] = assay: Inhibition of hexarelin-stimulated cumulative food intake in Sprague-Dawley rat at 80 ug/kg, sc at 6 hrs; assay type: functional
Summary of the method: (§3)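 Male Sprague-Dawley rats (125-150 g), singly housed, acclimated and trained. Compound given sc at 0, 20, 80, 160 or 320 µg/kg at -10 min, then hexarelin 80 µg/kg sc at time 0. Food weighed hourly for 6 h, normalized as g/100 g body weight; 7-8 determinations, one-way ANOVA with Dunnett's test.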

Rattus norvegicus [8] = assay: Inhibition of hexarelin-stimulated cumulative food intake in Sprague-Dawley rat at 160 ug/kg, sc at 6 hrs; assay type: functional; summary of the method: as §3
Rattus norvegicus [9] = assay: Inhibition of hexarelin-stimulated cumulative food intake in Sprague-Dawley rat at 320 ug/kg, sc at 6 hrs; assay type: functional; summary of the method: as §3
Rattus norvegicus [10] = assay: Inhibition of hexarelin-stimulated cumulative food intake in Sprague-Dawley rat at 20 ug/kg, sc at 6 hrs; assay type: functional; summary of the method: as §3
[11] = target: T1, Growth hormone secretagogue receptor type 1; assay: Antagonist activity at human GHS1a receptor expressed in CHO cells assessed as inhibition of ghrelin-induced intracellular calcium mobilization; assay type: functional, cell-based
Summary of the method: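 Calcium flux (Fluo-4AM, ex 485/em 525 nm) in CHO cells transiently expressing hGHS-R1a. Antagonist inhibition curves against 0.1 µM ghrelin give IC50; Kb by Cheng-Prusoff, with Schild analysis of ghrelin EC50 shifts for pA2 and exact Kb. Signal as percentage of 10 µM ghrelin response; duplicates, at least three experiments.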

Rattus norvegicus [12] = assay: Effect on growth hormone secretion in Sprague-Dawley rat at 80 ug/kg, sc; assay type: functional; summary of the method: as §2
Rattus norvegicus [13] = assay: Stimulation of cumulative food intake in Sprague-Dawley rat at 80 ug/kg, sc at 6 hrs; assay type: functional; summary of the method: as §1

| IC50 [1] | Activity [5] | Structure (SMILES) | Activity (Rattus norvegicus [2]) | Activity (Rattus norvegicus [4]) | other results |
| --- | --- | --- | --- | --- | --- |
| 33 nM | 30% | CC(C)(N)C(=O)N[C@H](Cc1c[nH]c2ccccc12)c1nnc(CCCc2c[nH]c3ccccc23)n1Cc1ccccc1 | 0.01 g | -97% | Activity (Rattus norvegicus [6]): 13 ng/mL; Activity (Rattus norvegicus [7]): 0.25 g; EC50 [3]: 49 nM; Activity (Rattus norvegicus [8]): 0.25 g; Activity (Rattus norvegicus [9]): 0.08 g; Activity (Rattus norvegicus [10]): 0.46 g |
| 60 nM | 0% | COc1ccc(Cn2c(CCc3ccccc3)nnc2[C@@H](Cc2c[nH]c3ccccc23)NC(=O)C(C)(C)N)c(OC)c1 | – | – | Kb [11]: 17 nM |
| 21 nM | 16% | Cc1ccc(Cn2c(CCCc3ccccc3)nnc2[C@@H](Cc2c[nH]c3ccccc23)NC(=O)C(C)(C)N)cc1 | 0.74 g | -55% | EC50 [3]: 12 nM |
| > 1000 nM | 0% | COc1cc(Cn2c(CCc3ccccc3)nnc2[C@@H](Cc2c[nH]c3ccccc23)NC(=O)C(C)(C)N)cc(OC)c1 | – | – | Activity ([11]; filed as antagonist): Antagonist |
| – | 0% | COc1ccc(Cn2c(CCCc3ccccc3)nnc2[C@@H](Cc2c[nH]c3ccccc23)NC(=O)C(C)(C)N)cc1 | – | – | Kb [11]: 14 nM |
| 145 nM | 0% | COc1ccc(Cn2c(CCCc3c[nH]c4ccccc34)nnc2[C@@H](Cc2c[nH]c3ccccc23)NC(=O)C(C)(C)N)cc1 | – | – | Kb [11]: 12 nM |
| 410 nM | 66% | COc1ccccc1Cn1c(Cc2ccccc2)nnc1[C@@H](Cc1c[nH]c2ccccc12)NC(=O)C(C)(C)N | – | – | Activity ([11]; filed as partial agonist): Partial agonist |
| 121 nM | 0% | COc1ccc(Cn2c(Cc3ccccc3)nnc2[C@@H](Cc2c[nH]c3ccccc23)NC(=O)C(C)(C)N)cc1 | 0.17 g | -31% | Activity ([11]; filed as antagonist): Antagonist |
| 11 nM | 18% | CC(C)(N)C(=O)N[C@H](Cc1c[nH]c2ccccc12)c1nnc(CCCc2c[nH]c3ccccc23)n1CCc1ccccc1 | 0.75 g | -21% | EC50 [3]: 15 nM |
| 11 nM | 0% | COc1ccc(Cn2c(CCc3ccccc3)nnc2[C@@H](Cc2c[nH]c3ccccc23)NC(=O)C(C)(C)N)cc1 | 0.2 g | -10% | Kb [11]: 5 nM |

The remaining lines, values behind:

| Structure (SMILES) | IC50 [1] | Activity [5] | Activity (Rattus norvegicus [2]) | Activity (Rattus norvegicus [4]) | other results |
| --- | --- | --- | --- | --- | --- |
| CC(C)(N)C(=O)N[C@H](Cc1c[nH]c2ccccc12)c1nnc(CCc2c[nH]c3ccccc23)n1Cc1ccc(Cl)c(Cl)c1 | 55 nM | 28% | 0.41 g | -45% | Activity [3]: Partial agonist |
| CC(C)(N)C(=O)N[C@H](Cc1c[nH]c2ccccc12)c1nnc(CCc2c[nH]c3ccccc23)n1CCc1c[nH]c2ccccc12 | 150 nM | 82% | 0.27 g | -25% | Activity [3]: Partial agonist |
| Cc1[nH]c2ccccc2c1C[C@@H](NC(=O)[C@@H](N)Cc1c[nH]cn1)C(=O)N[C@@H](C)C(=O)N[C@@H](Cc1c[nH]c2ccccc12)C(=O)N[C@H](Cc1ccccc1)C(=O)N[C@@H](CCCCN)C(N)=O [EXAMORELIN] (H-H[dTrp(2-Me)]AW[dF]K-NH2) | – | – | – | – | Activity (Rattus norvegicus [12]): 170 ng/mL; Activity (Rattus norvegicus [13]): 1.01 g |
| COc1ccc(Cn2c(CCc3c[nH]c4ccccc34)nnc2[C@@H](Cc2c[nH]c3ccccc23)NC(=O)C(C)(C)N)c(OC)c1 | 108 nM | 0% | 0.06 g | -63% | Kb [11]: 14 nM |
| COc1ccc(Cn2c(Cc3ccccc3)nnc2[C@@H](Cc2c[nH]c3ccccc23)NC(=O)C(C)(C)N)c(OC)c1 | 560 nM | 0% | – | – | Activity ([11]; filed as antagonist): Antagonist |
| COc1ccc(Cn2c(Cc3c[nH]c4ccccc34)nnc2[C@@H](Cc2c[nH]c3ccccc23)NC(=O)C(C)(C)N)cc1 | 660 nM | 0% | – | – | Activity ([11]; filed as antagonist): Antagonist |
| CC(C)(N)C(=O)N[C@H](Cc1c[nH]c2ccccc12)c1nnc(CCCc2c[nH]c3ccccc23)n1CCc1c[nH]c2ccccc12 | 14 nM | 85% | 0.22 g | 54% | EC50 [3]: 140 nM |
| COc1ccccc1Cn1c(CCc2c[nH]c3ccccc23)nnc1[C@@H](Cc1c[nH]c2ccccc12)NC(=O)C(C)(C)N | – | 50% | – | – | Activity ([11]; filed as partial agonist): Partial agonist |
